Jurkat NFkB inh – inhibitors of the PMA/ionomycin-induced NF-kB reporter in Jurkat cells; actives 0.53% (n = 330,000); PMA/ionomycin-induced NF-kB luciferase reporter, luminescence; inhibition, % at 4 µM; AID 435003; in the data active = inhibition above about 50%
aSyn 5UTR inh – MLPCN primary screen, SNCA 5' untranslated region. actives 0.82% (n = 300,000). inhibition, % (tested at 7.5 µM). alpha-synuclein 5'UTR reporter, inhibitor activity; in the data active = inhibition above about 60%;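 also: H4 neuroglioblastoma cells stably carrying SNCA 5'UTR luciferase fusion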
IMP-1 inh – inhibitors of Pseudomonas aeruginosa IMP-1 metallo-beta-lactamase | purified IMP-1, nitrocefin hydrolysis, epi-absorbance fluorescence | actives 0.45% (n = 290,000) | inhibition, % at 5.6 µM;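 active = inhibition above the mean plus 3 SD of all compounds in the same screening run, cut at about 4.5% in these data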
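Test system: recombinant IMP-1 enzyme, purified / Medium: HEPES buffer pH 7.1 with ZnSO4 and Brij 35 / Doses: single dose, 5.6 µM / Times: 25 °C, 15 min preincubation, 25 min reaction / Detection: Epi-absorbance via hydrolysed-nitrocefin quenching of white-plate fluorescence, 480/530 nm, EDTA stop / Evaluation: percent inhibition from optical density relative to buffer-blank wells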
697 NFkB inh – inhibitors of the PMA/ionomycin-induced NF-kB reporter in 697 B cells | 697 B-cell NF-kB luciferase reporter, 16 h | inhibition, % at 4 µM | actives 0.33% (n = 330,000) | AID 435022; in the data active = inhibition above about 35%
VIM-2 inh – blocks Pseudomonas aeruginosa VIM-2 metallo-beta-lactamase | purified VIM-2, nitrocefin hydrolysis, epi-absorbance fluorescence | inhibition, % at 5.6 µM | actives 0.89% (n = 290,000);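 active = inhibition above the mean of all tested compounds plus 3 SD, cutoff set per screening run, cut at about 7.5% in these data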;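 also: red hydrolysis product quenches plate fluorescence so inhibitors raise well fluorescence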
Mdm2-MdmX inh – inhibitors of human Mdm2/MdmX interaction. actives 3% (n = 330,000). O15151+Q00987. SaOS-2 split-luciferase Mdm2/MdmX complementation, luminescence. inhibition, % at 8 µM;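 active = inhibition of at least 50% at 8 µM in the primary screen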
Target sequence (O15151 whole entry, looked up): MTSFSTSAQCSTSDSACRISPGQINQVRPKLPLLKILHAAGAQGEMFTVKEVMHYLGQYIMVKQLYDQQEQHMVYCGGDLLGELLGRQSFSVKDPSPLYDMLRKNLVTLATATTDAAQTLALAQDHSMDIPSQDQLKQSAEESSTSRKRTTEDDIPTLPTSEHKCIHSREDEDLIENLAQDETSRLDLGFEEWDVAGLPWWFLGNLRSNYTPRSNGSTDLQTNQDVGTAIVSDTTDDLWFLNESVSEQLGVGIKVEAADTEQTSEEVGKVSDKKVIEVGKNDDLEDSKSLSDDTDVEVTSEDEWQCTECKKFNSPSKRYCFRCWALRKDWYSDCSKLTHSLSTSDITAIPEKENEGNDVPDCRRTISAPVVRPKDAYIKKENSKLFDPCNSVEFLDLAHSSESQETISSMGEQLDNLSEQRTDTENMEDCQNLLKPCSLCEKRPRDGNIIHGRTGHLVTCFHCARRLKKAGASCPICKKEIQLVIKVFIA
Target sequence (Q00987 whole entry, looked up): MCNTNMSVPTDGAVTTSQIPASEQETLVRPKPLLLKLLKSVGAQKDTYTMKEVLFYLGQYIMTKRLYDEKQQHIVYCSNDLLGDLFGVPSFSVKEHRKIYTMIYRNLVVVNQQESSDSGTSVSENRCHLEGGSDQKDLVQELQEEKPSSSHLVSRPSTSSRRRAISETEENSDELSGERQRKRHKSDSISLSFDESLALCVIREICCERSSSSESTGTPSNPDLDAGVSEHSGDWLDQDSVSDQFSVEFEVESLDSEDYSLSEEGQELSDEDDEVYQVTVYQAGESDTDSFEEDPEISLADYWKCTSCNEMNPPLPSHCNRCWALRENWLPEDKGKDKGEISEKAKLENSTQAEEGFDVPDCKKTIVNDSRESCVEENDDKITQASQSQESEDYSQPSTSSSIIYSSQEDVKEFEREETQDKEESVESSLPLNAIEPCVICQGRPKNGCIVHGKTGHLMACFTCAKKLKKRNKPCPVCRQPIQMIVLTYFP
Mdm2-MdmX conf – confirmation of human Mdm2/MdmX interaction inhibitors. shares compounds with Mdm2-MdmX inh. Mdm2-MdmX binding, luminescent assay. inhibition, % at 8 µM. actives 55% (n = 10,000). AID 489028; in the data active = inhibition above about 40%
FLuc counter – inhibits full-length luciferase, flagging false Mdm2/MdmX hits | shares compounds with Mdm2-MdmX inh | SaOS-2 full-length luciferase counterscreen, luminescence | inhibition, % at 8 µM | actives 77% (n = 6,200);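 active = mean inhibition at 8 µM reaching about 37%, which flags the compound as non-specific, limit read from the data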;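 also: p53-null SaOS-2 cells with luciferase driven by a doxycycline-inducible promoter; compound on cells about two nights before reading with doxycycline added after day one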
Numbers stand for hits; n = inactive; x = no result shown. Hits are enriched below; roughly 4.7% of the tested compounds scored in any of these assays.

SMILES | Jurkat NFkB inh | aSyn 5UTR inh | IMP-1 inh | 697 NFkB inh | VIM-2 inh | Mdm2-MdmX inh | Mdm2-MdmX conf | others
CCOC(=O)N1CCC(NC(=O)c2cc3c(C)nc4ccccc4c3o2)CC1 | n | n | n | n | n | n | x
Cc1ccccc1NC(=O)c1onc2c1CCCC2 | n | n | n | n | n | n | x
COc1ccc2c(c1)O[C@H](c1ccc3c(c1)OCO3)[C@@H](OC(=O)N[C@H](C)C1CCCCC1)C2=O | n | n | n | n | n | 59 | n
CN(C)CCOc1ccc(C(C)(C)c2ccccc2)cc1 | n | n | n | n | n | n | x
Cc1nc([N+](=O)[O-])c(Br)n1CC(=O)c1ccc2ccccc2c1 | n | n | n | n | n | 87.3 | n
CCCCN(C)CC(O)Cn1cc(/C=C/C(=O)c2ccc(OCC)cc2)c2ccccc21 (configuration not stated) | n | n | n | n | n | 69 | n
CCC1(c2ccccc2)NC(=O)N(CC(=O)Nc2cc(S(=O)(=O)N3CCCCCC3)ccc2OC)C1=O (configuration not stated) | n | n | x | n | x | 51.3 | 42.6 | FLuc counter=78.4
CCN(CC)CCn1c2c(c(SCC(=O)Nc3cc(OC)cc(OC)c3)nc1=O)CCC2 | n | n | x | n | x | n | x
NC(=O)C1CCN(C2CC(=O)N(c3ccc(F)c(Cl)c3)C2=O)CC1 (configuration not stated) | n | n | n | n | n | n | x
CC(C)n1nc(C(=O)Nc2nc3ccc(S(C)(=O)=O)cc3s2)c2ccccc2c1=O | n | n | x | n | x | 91 | 57 | FLuc counter=82
Cc1ccc(C2(C)NC(=O)N(CC(=O)Nc3nc(-c4ccccn4)cs3)C2=O)cc1 (configuration not stated) | n | 80 | x | n | x | 59 | 49 | FLuc counter=64
CCCCCCN(C(=O)CCCCCN1C(=O)NC(c2ccc(-c3ccccc3)cc2)C(C(=O)OCc2ccccc2)=C1C)C(C(=O)NCCCC)c1ccc(OCC(=O)OC)cc1 (configuration not stated) | n | n | n | n | n | n | x
Cc1cc(NC(=O)Cn2cnc3c(nnn3-c3ccc(C)c(Cl)c3)c2=O)no1 | n | n | n | n | n | n | x
Cc1ccc(C(=O)Nc2nc(-c3ccccn3)cs2)o1 | n | n | n | n | n | 74 | 56 | FLuc counter=40
CCn1c(=O)c(C(=O)Nc2ccccc2F)c(O)c2ccccc21 | n | n | n | n | n | n | x
C=CCNC(=O)N1CCCC(N2CCN(c3ccccc3OC)CC2)C1 (configuration not stated) | n | n | n | n | n | n | x
CCN(C(=O)c1cc(S(=O)(=O)N2CCc3ccccc32)cn1C)c1ccccc1 | n | n | n | n | n | n | x
CC(=O)Nc1nc2c(s1)CCc1ccccc1-2 | n | n | n | n | n | n | x
Clc1ccc(N2CCN(c3ncnc4c3oc3ccccc34)CC2)cc1 | n | n | x | n | x | 58 | n
COCCn1c(SCC(=O)Nc2cccc(NC(C)=O)c2)nc2c([nH]c3ccccc32)c1=O | n | n | n | n | n | n | x
COc1cc(CNCCCN2CCOCC2)ccc1OCC(=O)Nc1cccc(C(F)(F)F)c1 | n | n | n | n | n | n | x
CC(=O)c1ccc(NC(=O)c2cc(CC(C)C)nc3ccccc23)cc1 | n | n | n | n | n | 58 | 66 | FLuc counter=n
Cc1cccc(C)c1NC(=S)N=Nc1c(O)n(C)c2ccc(S(=O)(=O)N3CCOCC3)cc12 | n | 71 | n | n | n | 64 | n
Cc1oc2c(c1C(=O)c1ccccc1)C(=O)C(=O)c1ccccc1-2 | n | 127 | n | n | n | 97 | 72 | FLuc counter=n
CCN(c1ccccc1)S(=O)(=O)c1ccc(Cl)c(NC(=O)CN2CCCCCC2)c1 | n | n | n | n | n | 69 | n
COc1ccc(-c2ncncc2-c2ccc(Cl)cc2)c(O)c1 | n | n | n | n | n | n | x
Cc1cccc(NC(=S)N(CCCN2CCCC2)Cc2cccn2Cc2ccc(Cl)cc2)c1 | n | n | n | n | n | 54 | n | FLuc counter=n

Source: PubChem BioAssay (several laboratories)
